Common to all, as to type: functional
One experiment concerns Staphylococcus aureus. The experiment can be described thus: Antibacterial activity against Staphylococcus aureus ATCC 25923 assessed as inhibition of bacterial growth incubated for 24 hrs by broth microdilution method. Background: Broth dilution looks for growth in wells or tubes with falling amounts of substance.
Experiment [1] deals with Enterococcus faecium. The experiment can be described thus: Antibacterial activity against Enterococcus faecium clinical isolate K60-39 assessed as inhibition of bacterial growth incubated for 24 hrs by broth microdilution method. Put shortly:
(§1)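 Broth microdilution per published protocols (CLSI dilution method for aerobically growing bacteria). E. faecium strains K59-68 and K60-39 are clonal complex 17 sub-cluster clinical bloodstream isolates from patients at University Hospital of North Norway. Ampicillin served as positive control and DMSO as negative control. MIC was determined from triplicate assays.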

Experiment [2] has as its system Enterococcus faecium. The experiment can be described thus: Antibacterial activity against Enterococcus faecium clinical isolate K59-68 assessed as inhibition of bacterial growth incubated for 24 hrs by broth microdilution method. Put shortly: as §1
The test system of a further experiment is Enterococcus faecalis. The experiment can be described thus: Antibacterial activity against Enterococcus faecalis ATCC 29212 assessed as inhibition of bacterial growth incubated for 24 hrs by broth microdilution method.

The structures appear in SMILES notation. In brackets after ≈: the same amount, converted by molar mass.

This note sets out measurements from ChEMBL document CHEMBL5385951, “Accraspiroketides A-B, Phenylnaphthacenoid-Derived Polyketides with Unprecedented [6 + 6+6 + 6] + [5 + 5] Spiro-Architecture” (2024).

As a reminder, the MIC is the smallest concentration in the dilution series that meets the test's criterion for growth inhibition.

Take `COc1cc2c(c(O)c1Cl)C(=O)c1c(cc3cc(O)cc4c3c1O[C@@]41C(C)=C(C(=O)O)C(Cl)=C1Cl)C2(C)C`: the MIC in the experiment with Staphylococcus aureus came out at 3.1 µg/mL (≈ 5.4 µM); in the experiment on Enterococcus faecium [1] it was 4 µg/mL (≈ 6.97 µM); with Enterococcus faecium [2], 1.5 µg/mL (≈ 2.61 µM); with Enterococcus faecalis, 3.1 µg/mL (≈ 5.4 µM).
`COc1cc2c(c(O)c1Cl)C(=O)c1c(cc3c(Cl)c(O)cc4c3c1O[C@@]41C(C)=C(C(=O)O)C(Cl)=C1Cl)C2(C)C`: the MIC was determined as 6.3 µg/mL (≈ 10.4 µM) in the experiment with Staphylococcus aureus, 4.7 µg/mL (≈ 7.73 µM) in the experiment with Enterococcus faecium [1], 1.5 µg/mL (≈ 2.47 µM) in the experiment with Enterococcus faecium [2] and 3.1 µg/mL (≈ 5.1 µM) in the experiment with Enterococcus faecalis.
The corresponding values for `CC1(C)S[C@@H]2[C@H](NC(=O)[C@H](N)c3ccccc3)C(=O)N2[C@H]1C(=O)O` [AMPICILLIN] are 0.5 µg/mL (≈ 1.43 µM), 25 µg/mL (≈ 71.5 µM), 1.5 µg/mL (≈ 4.29 µM) and 1 µg/mL (≈ 2.86 µM).
